The subject of assay [1] is Zika virus. The experiment in a line: Antiviral activity against Zika virus infected in human BE(2)-C cells assessed as NS3 protein expression at 3.125 uM treated during 3 to 24 hrs post infection by Western blot analysis (reference value: 100%). The class given is functional. A digest of the protocol: (§1)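 Time-of-addition design: BE(2)C cells were infected with DENV-2 or ZIKV at MOI 1. Compound at 3.125 or 6.25 μM was present either during adsorption (0–3 hpi) or afterward (3–24 hpi). Viral protein was immunoblotted against actin, with the ratio as % of the solvent control.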

Assay [2] concerns dengue virus type 2. Description: Antiviral activity against Dengue virus 2 infected in human BE(2)-C cells assessed as reduction in NS3 protein expression at 3.125 to 6.25 uM treated during 3 to 24 hrs post infection by Western blot analysis. The class given is functional, organism-based. A digest of the protocol: as §1
For assay [3], the system named is dengue virus type 2. The experiment in a line: Antiviral activity against DENV-2 NGC-N infected in Stat1-/- mouse assessed as overall mouse survival at 8 mg/kg, po dosed immediately following viral infection followed by daily dosing for 6 days (reference value: 0%). The class given is functional. Conditions: 144 h.
The test system of assay [4] is Zika virus. Description: Antiviral activity against Zika virus infected in Stat1-/- mouse assessed as delay in virus-induced mouse mortality at 4 mg/kg/day, po dosed immediately following viral infection followed by daily dosing for 6 days (reference value: 13 days). The class given is functional, organism-based.
Assay [5] deals with dengue virus type 2. Description: Antiviral activity against DENV-2 NGC-N infected in Stat1-/- mouse assessed as overall mouse survival at 4 mg/kg, po dosed immediately following viral infection followed by daily dosing for 6 days (reference value: 0%). The class given is functional. Conditions: 144 h.
The subject of assay [6] is dengue virus type 2. The experiment in a line: Antiviral activity against Dengue virus 2 infected in human HMC3 cells assessed as reduction in viral progeny production at 1.56 to 12.5 uM incubated for 48 hrs by Virus titer assay. Format: functional, organism-based. A digest of the protocol: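 Human microglial HMC3 cells in MEM with 10% FBS were infected with DENV-2 PL046 at MOI 0.1 for 48 h in the presence of noncytotoxic compound concentrations. Progeny virus was titrated by plaque assay on BHK-21 cells, expressed as log PFU/mL.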

For assay [7], the system named is Zika virus. Conditions: 3.125 to 6.25 uM.
Assay [8] has as its system Zika virus. Description: Antiviral activity against Zika virus infected in human BE(2)-C cells assessed as NS3 protein expression at 0.39 uM incubated for 48 hrs by Western blot analysis (reference value: 100%). The class given is functional. A digest of the protocol: (§2)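 BE(2)C cells were infected with ZIKV PRVABC59 at MOI 0.1 for 48 h, with or without compound at increasing concentrations. Viral protein was immunoblotted with actin as loading control. The band-density ratio was given as % of the solvent control. Mean ± SD, 3 independent experiments.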

The test system of assay [9] is Zika virus. The experiment in a line: Antiviral activity against fluorescently labeled Zika virus infected in human BE(2)-C cells at 3.125 uM by confocal microscopy. Format: functional, organism-based. A digest of the protocol:
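DENV-2 or ZIKV was concentrated and labeled with atto-647N dye. BE(2)C cells were pretreated with solvent or 3.125 µM, then incubated at 37 °C with labeled DENV-2 for 30 min or ZIKV for 60 min. Cells were fixed in 4% paraformaldehyde, membranes stained with WGA-488, and intracellular virus signal imaged by confocal microscopy.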

Assay [10] relates to Zika virus. Description: Antiviral activity against Zika virus infected in human BE(2)-C cells assessed as NS3 protein expression at 12.5 uM incubated for 48 hrs by Western blot analysis (reference value: 100%). The class given is functional. A digest of the protocol: as §2
Assay [11] has as its system dengue virus type 2. The experiment in a line: Antiviral activity against eGFP-fused Dengue virus 2 infected in human BE(2)-C cells assessed as viral infection level by measuring intensity of eGFP emission from infected cells at 3.13 uM incubated for 24 hrs relative to control. The class given is functional. A digest of the protocol: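 BE(2)C cells, in RPMI 1640 with 10% FBS, were infected with DENV-2-eGFP reporter virus (MOI 1) for 24 h with or without compound, using DMSO as solvent control. Cells were fixed in 4% paraformaldehyde and stained with Hoechst, then imaged by high-content analysis. eGFP intensity per cell number is given as % of solvent control. Values are means of 3 experiments.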

Assay [12] has as its system Zika virus. The experiment in a line: Antiviral activity against Zika virus infected in human BE(2)-C cells assessed as reduction inNS3 protein expression at 3.125 to 6.25 uM treated during 0 to 3 hrs post infection by Western blot analysis. The class given is functional, organism-based. A digest of the protocol: as §1
Assay [13] concerns dengue virus type 2. The experiment in a line: Antiviral activity against Dengue virus 2 infected in human BE(2)-C cells assessed as NS3 protein expression at 6.25 uM treated during 3 to 24 hrs post infection by Western blot analysis (reference value: 100%). Format: functional. A digest of the protocol: as §1
Assay [14] has as its system Zika virus. Description: Antiviral activity against Zika virus infected in human BE(2)-C cells transfected with shLacZ assessed as NS3 protein expression at 3.125 uM incubated for 48 hrs by Western blot analysis (reference value: 100%). The class given is functional.
Assay [15] relates to dengue virus type 2. The experiment in a line: Antiviral activity against Dengue virus 2 infected in human BE(2)-C cells assessed as reduction in viral entry at 3.125 to 6.25 uM incubated for 90 mins by plaque-forming assay relative to control. Format: functional. On the set-up: scale not given: the % may be the effect or the level left. A digest of the protocol:
(§3)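 Virus entry: BE(2)C cells were incubated with DENV-2 or ZIKV for 90 min at 4 °C and washed cold. Cells were then treated with 3.125 or 6.25 μM compound at 37 °C for 1 h. Non-internalized virus was inactivated with 0.1 M glycine, pH 3, for 5 min. Cells were lysed by needle passage, and internalized virus was titrated by plaque assay. Mean ± SD, n = 3.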

Assay [16] concerns dengue virus type 2. To be noted: 3.125 to 6.25 uM.
Assay [17] concerns Zika virus. Description: Antiviral activity against Zika virus infected in human HMC3 cells assessed as reduction in viral progeny production at 1.56 to 12.5 uM incubated for 48 hrs by Virus titer assay. Format: functional, organism-based. A digest of the protocol:
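HMC3 microglia were grown in MEM with 10% FBS and infected with ZIKV PRVABC59 (MOI 0.1) for 48 h at the specified concentrations. Viral protein was read by immunofluorescence with Hoechst nuclear stain. Infectious progeny was titred by plaque assay on Vero cells (log PFU/mL). DMSO served as the solvent control.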

Assay [18] has as its system dengue virus type 2. Description: Antiviral activity against Dengue virus 2 infected in human BE(2)-C cells assessed as NS3 protein expression incubated for 48 hrs by Western blot analysis. Format: functional, organism-based. A digest of the protocol:
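BE(2)C neuroblastoma cells in RPMI 1640 with 10% FBS were infected with DENV-2 PL046 at MOI 0.1 for 48 h, without or with compound at increasing concentrations. NS3 was immunoblotted with actin as loading control. The NS3:actin densitometry ratio was expressed as % of the DMSO control. Mean ± SD of 3 independent experiments.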

For assay [19], the system named is Zika virus. Description: Antiviral activity against Zika virus infected in human BE(2)-C cells transfected with shCaMKIIalpha assessed as NS3 protein expression at 6.25 uM incubated for 48 hrs by Western blot analysis (reference value: 100%). Format: functional.
In assay [20] the test system is Zika virus. Description: Antiviral activity against Zika virus infected in human BE(2)-C cells assessed as reduction in viral entry at 3.125 to 6.25 uM incubated for 90 mins by plaque-forming assay relative to control. Format: functional. On the set-up: scale not given: the % may be the effect or the level left. A digest of the protocol:
as §3

The test system of assay [21] is Zika virus. Description: Antiviral activity against Zika virus infected in human BE(2)-C cells assessed as NS3 protein expression at 3.125 uM treated during 0 to 3 hrs post infection by Western blot analysis (reference value: 100%). Format: functional. A digest of the protocol:
as §1

Activity calls are given as the source filed them. The calls are words filed in the database; no cut-off is given here.

With `COc1ccc(S(=O)(=O)N(CCCC(=O)C2CCCCCC2)c2ccccc2)cc1`, the Activity is 97.2% in [1]; 97.7% in assay [8]; 0.1% in assay [10]; 9.6% in assay [11]; “Dose-dependent effect” in [12]; 55.3% in assay [13]. The Activity in [14] is 102%; in assay [15], “<=70%”; in assay [18] it was “Dose-dependent effect”; in assay [19], 89.1%; in assay [20], 80%; in [21] it was 60.1%. The outcome in assay [2] and in [4] was inactive. Besides, in assay [3], the survival at 8 mg/kg was determined as 60%. Moreover, in assay [5], the survival at 4 mg/kg was 60%. The result in [6], in assay [9] and in assay [17] was Active. In addition, the inhibition entry in [7] and in assay [16] was “inactive” in each case.

The record behind these values is ChEMBL document CHEMBL4376891, “Benzenesulfonamide Derivatives as Calcium/Calmodulin-Dependent Protein Kinase Inhibitors and Antiviral Agents against Dengue and Zika Virus Infections” (J Med Chem, 2020).
